This is an account of results in ChEMBL document CHEMBL1938254, “Semisynthetic neoboutomellerone derivatives as ubiquitin-proteasome pathway inhibitors” (Bioorg Med Chem, 2012).

The nature of experiment [1]: Cytotoxicity against human WM266.4 cells after 72 hrs by ATPlite assay. The settings on record: WM 266-4, 72 h. The experiment is classed as functional, cell-based. The method, boiled down: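 WM-266-4 metastatic melanoma cells grown in DMEM with 10% fetal calf serum, 2 mM L-glutamine, fungizone and penicillin–streptomycin at 37 °C, 5% CO2. Seeded at 3 × 10⁴ cells/ml, left 24 h, then exposed to increasing compound concentrations for 72 h. Viability read as ATP level (ATPlite). IC50 from nonlinear sigmoidal fit with variable Hill slope; mean of two independent experiments.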

Experiment [2] has as its system DLD-1. As to the kind of experiment: Inhibition of 20S proteasome in human DLD1 cells transfected with 4Ub-Luc gene assessed as bioluminescence induction factor at 1 uM after 8 hrs by luciferase reporter gene assay relative to epoxomicin. The experiment is classed as cell-based. In outline:
(§1)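 Stably transfected DLD-1 cells expressing 4Ub-Luc reporter, cultured in MEM with 5% heat-inactivated serum. Seeded at 10⁴ cells/well and treated with compound or solvent for 8 h. Luciferase activity in lysates read by luminometer. Induction factor = signal of treated over untreated cells, normalised to epoxomicin at 10^-7 M run in parallel (set to 100). IF ≥10 counted active.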
On the technique in general: Reporter assays use an easily measured gene product as a stand-in for the process of interest.

Experiment [3] in a line: Inhibition of peptide-glutamyl-peptide-hydrolyzing activity of 20S proteasome in human DLD1 cells transfected with 4Ub-Luc gene using Z-Leu-Leu-Glu-AMC as substrate after 6 hrs by spectrofluorometric analysis. The experiment is classed as cell-based. The settings on record: dld-1. The method, boiled down:
(§2)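 DLD-1 4Ub-Luc cells seeded at 10⁴ cells/well, exposed to compound or solvent for 6 h, then 30 min in reaction buffer (30 mM Tris–HCl pH 7.5, 1 mM ATP). Chymotrypsin-like and PGPH activities read with specific fluorogenic substrates.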

The subject of experiment [4] is DLD-1. As to the kind of experiment: Inhibition of 20S proteasome in human DLD1 cells transfected with 4Ub-Luc gene assessed as bioluminescence induction factor at 5 uM after 8 hrs by luciferase reporter gene assay relative to epoxomicin. The experiment is classed as cell-based. In outline:
as §1

Experiment [5] concerns DLD-1. As to the kind of experiment: Inhibition of 20S proteasome in human DLD1 cells transfected with 4Ub-Luc gene assessed as bioluminescence induction factor at 0.5 uM after 8 hrs by luciferase reporter gene assay relative to epoxomicin. The experiment is classed as cell-based. The method, boiled down:
as §1

Experiment [6] in a line: Inhibition of chymotrypsin-like activity of 20S proteasome in human DLD1 cells transfected with 4Ub-Luc gene using Succinyl-Leu-Leu-Val-Tyr-AMC as substrate after 6 hrs by spectrofluorometric analysis. The settings on record: dld-1. The experiment is classed as cell-based. In outline:
as §2

Experiment [7] deals with DLD-1. As to the kind of experiment: Inhibition of 20S proteasome activity in human DLD1 cells transfected with 4Ub-Luc gene assessed as bioluminescence induction factor at 10 uM after 8 hrs by luciferase reporter gene assay relative to epoxomicin. The experiment is classed as cell-based. In outline:
as §1

pIC50: −log10 of the molar value. Several values for one entry are separate records, joined by “and”; a condition that tells them apart may be missing. Equal values may be shown once.

The pIC50 is the IC50 on a negative log10 scale, so that one unit is a factor of ten. Low values mean a high IC50, high ones a low IC50. Regarding `C=C(C(=O)[C@H](OC(C)=O)[C@@H](C)[C@H]1[C@@H](OC(C)=O)C[C@@]2(C)[C@@H]3CC[C@H]4[C@H](C)C(=O)C=C[C@@]45C[C@@]35CC[C@]12C)[C@@H](C)COC(C)=O`, the pIC50 is 5.82 in experiment [1], 4.37 in experiment [3] and 4.46 in experiment [6]. Besides, the results for the fold change (FC) in the experiment on DLD-1 [2], with DLD-1 [4] and with DLD-1 [5] were 11, 48 and 1.1, respectively.
Take `C=C(C(=O)[C@H](OS(=O)(=O)O)[C@@H](C)[C@H]1[C@@H](OC(C)=O)C[C@@]2(C)[C@@H]3CC[C@H]4[C@H](C)C(=O)C=C[C@@]45C[C@@]35CC[C@]12C)[C@@H](C)COS(=O)(=O)O`: the fold change (FC) with DLD-1 [2] turned out to be 1; in the experiment on DLD-1 [4], 1; with DLD-1 [7] it was 1.1; in the experiment with DLD-1 [5], 1. In addition, the pIC50 in experiment [3] and in experiment [6] was < 3.00 in each case.
`C=C(C(=O)[C@H](OC(=O)CNC(=O)OC(C)(C)C)[C@@H](C)[C@H]1[C@@H](OC(C)=O)C[C@@]2(C)[C@@H]3CC[C@H]4[C@H](C)C(=O)C=C[C@@]45C[C@@]35CC[C@]12C)[C@@H](C)COC(=O)CNC(=O)OC(C)(C)C`: the fold change (FC) in the experiment with DLD-1 [2] was 47; in the experiment on DLD-1 [4], 33; with DLD-1 [7] it was 17; in the experiment with DLD-1 [5], 4.3. Besides, the negative-log IC50 (pIC50) was 4.42 in experiment [3] and 4.68 in experiment [6].
Take `C=C(C(=O)[C@H](OC(C)=O)[C@@H](C)[C@H]1[C@@H](OC(C)=O)C[C@@]2(C)[C@@H]3CC[C@H]4[C@H](C)C(=O)C=C[C@@]45C[C@@]35CC[C@]12C)[C@@H](C)COP(=O)(OCC)OCC`: the fold change (FC) was 43 in the experiment on DLD-1 [2], 16 in the experiment on DLD-1 [4], 2 in the experiment on DLD-1 [7] and 3 with DLD-1 [5]. Further, the figures for the pIC50 in experiment [3] and in experiment [6] were 4.04 and 4.72, respectively.
For `C=C(C(=O)[C@H](OC(C)=O)[C@@H](C)[C@H]1[C@@H](OC(C)=O)C[C@@]2(C)[C@@H]3CC[C@H]4[C@H](C)C(=O)C=C[C@@]45C[C@@]35CC[C@]12C)[C@@H](C)COC(=O)CCN(CC)CC`, the fold change (FC) in the experiment on DLD-1 [2] worked out at 26; in the experiment with DLD-1 [4], 11; with DLD-1 [7] it was 2.7; in the experiment on DLD-1 [5] it was 1.5. Moreover, the pIC50 was 5.03 in experiment [3] and 5.00 in experiment [6].
With `C=CCOC[C@H](C)C(=C)C(=O)[C@H](OC(C)=O)[C@@H](C)[C@H]1[C@@H](OC(C)=O)C[C@@]2(C)[C@@H]3CC[C@H]4[C@H](C)C(=O)C=C[C@@]45C[C@@]35CC[C@]12C`, the fold change (FC) in the experiment on DLD-1 [2] was found to be 15; with DLD-1 [4], 49; in the experiment on DLD-1 [7], 19; with DLD-1 [5], 1.8. The pIC50 in experiment [3] and in experiment [6] was 4.00 in each case.
In the case of `C=CCOC[C@H](C)C(=C)C(=O)[C@H](O)[C@@H](C)[C@H]1[C@@H](OC(C)=O)C[C@@]2(C)[C@@H]3CC[C@H]4[C@H](C)C(=O)C=C[C@@]45C[C@@]35CC[C@]12C`, in experiment [1], the pIC50 is 6.11. In addition, the fold change (FC) with DLD-1 [2] came out at 49; in the experiment with DLD-1 [4], 13; in the experiment on DLD-1 [7], 1.5; in the experiment on DLD-1 [5], 3.7.
On to `C=C(C(=O)[C@H](O)[C@@H](C)[C@H]1[C@@H](OC(C)=O)C[C@@]2(C)[C@@H]3CC[C@H]4[C@H](C)C(=O)C=C[C@@]45C[C@@]35CC[C@]12C)[C@@H](C)COC(=O)N1CCN(C)CC1`, for which the values for the negative-log IC50 (pIC50) in experiment [1], in experiment [3] and in experiment [6] were 6.34, 4.49 and 4.41, respectively.
Consider `C=C(C(=O)[C@H](O)[C@@H](C)[C@H]1[C@@H](OC(C)=O)C[C@@]2(C)[C@@H]3CC[C@H]4[C@H](C)C(=O)C=C[C@@]45C[C@@]35CC[C@]12C)[C@@H](C)COC(=O)CCC(=O)O`, for which the fold change (FC) with DLD-1 [2] is 62 and 46; in the experiment with DLD-1 [4], 11 and 18; in the experiment on DLD-1 [7], 3.5 and 5; with DLD-1 [5], 6 and 2.6. Besides, the results for the pIC50 in experiment [3] and in experiment [6] were 4.33 and 4.21, respectively.
